Measured values: ChEMBL document CHEMBL1146376, “Antiviral activity of berberine and related compounds against human cytomegalovirus” (Bioorg Med Chem Lett, 2007)
pIC50: −log10 of the molar value. Calls of active or inactive are those of the source. The rule behind the calls is not given here.

Assays:
[1] = test system: MRC5; test: (§1) Cytotoxicity against MRC5 cells; type: cell-based, Homo sapiens; settings: Homo sapiens, MRC5
[2] = test system: Human betaherpesvirus 5; test: Antiviral activity against HCMV in MRC5 cells by plaque reduction assay; type: functional, organism-based; settings: Human betaherpesvirus 5, MRC5
In short: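 HCMV plaque yield reduction assay in MRC-5 cells. IC50 is the 50% inhibitory concentration. Values are means of three experiments.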

[3] = Selectivity index, ratio of CC50 for MRC5 cells to IC50 for HCMV; type: functional
In short: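 Ratio of CC50 (50% cytotoxic concentration in MRC-5 cells) to IC50 from the HCMV plaque yield reduction assay in MRC-5 cells. Values are means of three experiments.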

[4] = as §1; type: cell-based, Homo sapiens; settings: human, MRC5 cells
[5] = test system: Human betaherpesvirus 5; test: Inhibition of HCMV proliferation in MRC5 cells after 24 hrs post-infection at 10 uM by plaque assay; type: functional, organism-based
In short: (§2)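 Time-of-addition: MRC-5 cultures were infected at 0.5 PFU/cell, and compound (10 µM) was added at set times from 0 to 120 h post-infection. Virus titre was measured by plaque assay at 168 h post-infection and expressed as percent of control plaque numbers. Values are means of duplicate assays.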

[6] = test system: Human betaherpesvirus 5; test: Inhibition of HCMV proliferation in MRC5 cells after 54 hrs post-infection at 10 uM by plaque assay; type: functional, organism-based; in short: as §2
[7] = test system: Human betaherpesvirus 5; test: Inhibition of HCMV penetration to MRC5 cells at 0.2 to 2 uM; type: functional, organism-based
In short: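 HCMV (about 100 PFU/well) was bound to pre-chilled MRC-5 monolayers for 1 h at 4 C, then washed three times with ice-cold PBS. Cells were shifted to 37 C in medium with compound (final 0.2, 0.5, 1 or 2). At 0, 0.5, 1, 2, 3, 6 and 10 h, unpenetrated virus was inactivated with 40 mM citrate buffer pH 3.0 for 1 min. Plaques were counted under 0.5% methylcellulose overlay.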

[8] = test system: Human betaherpesvirus 5; test: Inhibition of HCMV adsorption to MRC5 cells at 0.2 to 2 uM by infectious centre assay; type: functional, organism-based
In short: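 Infectious centre assay for adsorption: HCMV (1 PFU/cell), MRC-5 cell suspension (1 · 10^5 cells/mL) and compound (final 0.2, 0.5, 1, 2) were chilled on ice 2 h, then mixed and held 1 h at 4 C. Cells were washed with ice-cold PBS to remove unbound virus and compound. Pellets were diluted 100- or 1000-fold and plated onto MRC-5 monolayers for plaque counting.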

SMILES | pIC50 [1] | pIC50 [2] | Ratio CC50/IC50 [3] | CC50 [4] [µM] | Activity [5] | Activity [6] | Activity [7] | Activity [8]
COc1ccc2c(c1OC)C(C#N)N1CCc3cc4c(cc3C1=C2)OCO4 (stereo not given) | 4.80 | 6.06 | 18 | – | – | – | – | –
COc1cc(OC)c2c(c1)OC(c1ccc(OC)c(OC)c1)C(OC)C2 (stereo not given) | – | 4.77 | 4 | 68 | – | – | – | –
COc1cc(OC)c2c(c1)OC(c1ccc(OC)c(OC)c1)C(O)C2 (stereo not given) | – | < 3.70 | <1 | 190 | – | – | – | –
COc1ccc(C2CC(=O)c3c(OC)cc(O)cc3O2)cc1 (stereo not given) | – | 4.04 | 0.13 | 12 | – | – | – | –
COc1ccc2c(c1OC)C(C(Cl)(Cl)Cl)N1CCc3cc4c(cc3C1=C2)OCO4 (stereo not given) | – | 6.28 | 16 | 8.4 | – | – | – | –
COc1cc(C[C@H]2C(=O)OC[C@@H]2Cc2ccc(OC)c(OC)c2)ccc1O [ARCTIGENIN] | – | 5.68 | 36 | 76 | – | – | – | –
COc1ccc(C[C@H]2COC(=O)[C@@H]2Cc2ccc(O[C@@H]3O[C@H](CO)[C@@H](O)[C@H](O)[C@H]3O)c(OC)c2)cc1OC [ARCTIIN] | – | 4.80 | 15 | 240 | – | – | – | –
COc1ccc2cc3[n+](cc2c1OC)CCc1cc2c(cc1-3)OCO2.[Cl-] [BERBERINE CHLORIDE] | – | 6.17 | 110 | 74 | Active | Active | inactive | inactive
COc1ccc2c(c1OC)CN1CCc3cc4c(cc3[C@@H]1C2)OCO4 [CANADINE] | – | 4.92 | 10 | 125 | – | – | – | –
COc1ccc2c(c1OC)CN1CCc3cc4c(cc3C1=C2)OCO4 [DIHYDROBERBERINE] | – | 4.03 | 1.7 | 155 | – | – | – | –
Nc1nc2c(ncn2COC(CO)CO)c(=O)[nH]1 [GANCICLOVIR] | 3.01 | 6.04 | 1100 | – | – | – | – | –
COc1ccc(Cc2nccc3cc(OC)c(OC)cc23)cc1OC.Cl [PAPAVERINE HYDROCHLORIDE] | – | 4.68 | 29 | 610 | – | – | – | –
